# Values joined by “and” are separate entries in the source; they are usually repeats but may differ in a detail not shown here. Equal entries are not always repeated. Where two headings read alike, the source gives them in different places.
# Key:
# tau = details: 2-week treatment, ventral horn spinal motoneurons and hippocampal CA3 mossy fibers, tau × amyloid precursor protein mice; cited from earlier work
# pSer9-GSK3β [1] = details: cortex of CD1 mice; cited from earlier work
# pSer9-GSK3β [2] = details: Tg2576 (APP) AD-transgenic mice; cited from earlier work
# [3] = Plasma and brain exposure after 5-month repeated oral; assay type: in vivo, mouse; details: for Brain/plasma AUC(0–24 h) ratio / AUC(0–24 h) / Cmax/Cmin ratio / Cmin / Cmax: 5 months; for 0.002%/0.00067% AUC(0–24 h) ratio: 5 months in diet
# Procedure, shortened: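 Male WT mice received the test compound in diet (0.00067% or 0.002%) for 5 months. Blood was taken from the mandibular vein of awake mice into lithium heparin and centrifuged at 1500–2000g for 10 min at 4°C; plasma was stored at −80°C. Pons/cerebellum was dissected. Samples spanned 24 h; analytes were acetonitrile-precipitated and measured by LC-MS/MS.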
# THY-Tau22 mice = test: Shape and spatial object recognition test; assay type: in vivo, mouse; details: for recognition index, shape episodic memory: Fig. 2A; for recognition index, shape episodic memory / recognition index, spatial episodic memory: means ± SEM; for recognition index, spatial episodic memory: Fig. 2B
# Procedure, shortened: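 Individually housed male THY-Tau22 and WT littermates (enriched environment, reverse light/dark cycle) received diet dosing from age 2 months for 4 or 6 months. Object recognition used a 59 × 59 × 30 cm PVC open field (black walls, white floor) with an overhead camera. Washout groups were tested for shape at 10 d and spatial memory at 17 d after cessation. Recognition index is reported as mean ± SEM.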
# tau protein = assay type: in vivo, mouse; details: for change in tau phosphorylation at Ser199/202-Thr205 (AT8 signal): 6 months in diet, not significant
# Procedure, shortened: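 Cortex or hippocampus from THY-Tau22 mice given diet dosing for 6 months was homogenized in RIPA buffer (pH 7.5) with protease inhibitors, 1 μM okadaic acid and 100 mM NaF, then centrifuged at 16,000g for 10 min at 4°C. Protein (5 or 20 μg) was run on 4–12% Bis-Tris gels, transferred to PVDF and blocked in 5% milk. Primary antibodies were applied overnight at 4°C. Values are relative, n = 7–9/group.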
# Ser9-GSK3β = test: Western blot of Ser9-GSK3β in hippocampus; assay type: in vivo, mouse; details: 2-week treatment, 0.002% and 0.02% in drinking water, THY-Tau22 mice
# [4] = tested on: AT8 (pSer199/202-Thr205) tau; test: AT8 immunostaining, quantitative image analysis; assay type: in vivo, mouse; details: 6 months, cortex
# Procedure, shortened: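 Male THY-Tau22 mice received the test compound in diet (0.0002%, 0.002% or 0.02%) for 6 months from age 2 months. Hemibrains were immersion-postfixed 7 days at 4°C in 4% formaldehyde, and 20 μm serial sagittal cryostat sections were cut. AT8 immunostaining was quantified by virtual-slide scanning image analysis as mean positive cell bodies count. Dunnett tests were run on log-transformed data, n = 9 mice/group.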
# neurofibrillary tangles = test: Neurofibrillary tangles, Gallyas silver staining; assay type: in vivo, mouse; details: 6 months
# MIP-1α = test: Hippocampal mRNA expression, quantitative real-time RT-PCR; assay type: in vivo, mouse; details: 6 months, hippocampus
# GFAP = test: as above; assay type: in vivo, mouse; details: 6 months in diet, hippocampus, THY-Tau22
# cystatin F = test: as above; assay type: in vivo, mouse; details: 6 months in diet, hippocampus, THY-Tau22
# APPxPS1 transgenic mice = test: Object recognition test in APPxPS1 transgenic mice; assay type: in vivo, mouse; details: data not shown
# rats = details: object recognition test, acute treatment; cited from earlier work
# mice = details: object recognition test, acute treatment; cited from earlier work
# [5] = tested on: histamine H3-receptor (H3R); details: compared with ABT-239; cited from earlier work
smiles,measurement,setting,value
C[C@@H]1CCCN1CCc1cc2cc(-c3ccc(C#N)cc3)ccc2o1 [ABT-239],tau hyperphosphorylation (AT8 site),tau,decreases tau hyperphosphorylation
same,levels of pSer9-GSK3β (inactive form of GSK3β),pSer9-GSK3β [1],increased the levels
same,reduction in hippocampal pSer9-GSK3β levels,pSer9-GSK3β [2],reversed the reduction
CN1CCCC1CCNS(=O)(=O)c1ccc2c(c1)CN(CC1CCCCC1)CC2 (centres unmarked) [SAR110894],Brain/plasma AUC(0–24 h) ratio,[3]; 0.00067% in diet,3.5
same,AUC(0–24 h),"[3]; 0.00067% in diet, brain",110 ng·h/g
same,AUC(0–24 h),"[3]; 0.00067% in diet, plasma",31 ng·h/mL
same,Cmax/Cmin ratio,"[3]; 0.00067% in diet, plasma",1.4
same,Cmin,"[3]; 0.00067% in diet, plasma",1.26 ng/mL and 4.83 nM
same,Cmax/Cmin ratio,"[3]; 0.00067% in diet, pons/cerebellum",1.5
same,Brain/plasma AUC(0–24 h) ratio,[3]; 0.002% in diet,3.5
same,AUC(0–24 h),"[3]; 0.002% in diet, brain",390 ng·h/g
same,AUC(0–24 h),"[3]; 0.002% in diet, plasma",110 ng·h/mL
same,Cmax,"[3]; 0.002% in diet, plasma",24.8 nM
same,Cmax/Cmin ratio,"[3]; 0.002% in diet, plasma",2.7
same,Cmin,"[3]; 0.002% in diet, plasma",2.44 ng/mL and 9.35 nM
same,Cmax,"[3]; 0.002% in diet, plasma, male WT mice",6.48 ng/mL
same,Cmax/Cmin ratio,"[3]; 0.002% in diet, pons/cerebellum",2.1
same,0.002%/0.00067% AUC(0–24 h) ratio,[3]; plasma,3.5
same,0.002%/0.00067% AUC(0–24 h) ratio,[3]; pons/cerebellum,3.5
same,deficit in shape episodic memory,"THY-Tau22 mice; 0.00067% in diet, 4 months, THY-Tau22 mice, confirmatory study, Fig. 2C",no effect
same,deficit in spatial episodic memory,"THY-Tau22 mice; 0.00067% in diet, 4 months, THY-Tau22 mice, confirmatory study, Fig. 2D",reduced the deficit
same,"recognition index, shape episodic memory","THY-Tau22 mice; 0.002% in diet, THY-Tau22 mice, P = .0010",64 ± 2%
same,"recognition index, spatial episodic memory","THY-Tau22 mice; 0.002% in diet, THY-Tau22 mice, P = .0153",58 ± 3%
same,procognitive effect on shape episodic memory after treatment washout,"THY-Tau22 mice; 0.002% in diet, after 1 week of washout, Fig. 2C",still persisted
same,procognitive effect on spatial episodic memory after treatment washout,"THY-Tau22 mice; 0.002% in diet, after 2 weeks of washout, Fig. 2D",still persisted
same,"recognition index, shape episodic memory","THY-Tau22 mice; 0.02% in diet, THY-Tau22 mice, P = .0104",61 ± 3%
same,"recognition index, spatial episodic memory","THY-Tau22 mice; 0.02% in diet, THY-Tau22 mice, P = .0002",60 ± 2%
same,cognitive deficits in THY-Tau22 mice,THY-Tau22 mice; administered during 4 or 6 months starting at the age of 2 months,prevented cognitive deficits
same,change in tau phosphorylation at pSer214,"tau protein; 0.002% in diet, 6 months, cortex, P = .0052",−35%
same,change in tau phosphorylation at pSer422,"tau protein; 0.002% in diet, 6 months, cortex, no effect, P = .3019",−20%
same,change in tau phosphorylation at pThr181 (AT270 signal),"tau protein; 0.002% in diet, 6 months, cortex, no effect, P = .4830",−16%
same,change in AD2 signal,"tau protein; 0.002% in diet, 6 months, cortex, second independent Western blot evaluation, P = .0191, Fig. 4F",−37%
same,change in AD2 signal,"tau protein; 0.002% in diet, 6 months, cortex, trend, P = .2766, Fig. 4B",−57%
same,change in total tau (Tau5 signal),"tau protein; 0.002% in diet, 6 months, cortex, unchanged, P = .0950",−17%
same,change in tau phosphorylation at residues 396/404 (AD2 signal),"tau protein; 0.002% in diet, 6 months, hippocampus, THY-Tau22, P = .0291",−37%
same,tau hyperphosphorylation (AD2 or AT8),"tau protein; 2-week treatment, 0.002% and 0.02% in drinking water, hippocampus, 5- to 6-month-old THY-Tau22 mice",no effect
same,change in tau phosphorylation at Ser199/202-Thr205 (AT8 signal),"tau protein; cortex, P = .8054, Fig. 4E",−29%
same,change in tau phosphorylation at Ser199/202-Thr205 (AT8 signal),"tau protein; hippocampus, P = .5560, Fig. 4D",−22%
same,tau hyperphosphorylation (AD2 or AT8 epitopes),"tau protein; acute administration 3 and 10 mg/kg orally, cingulate cortex, 3-month-old THY-Tau22 mice, data not shown",no effect
same,level of Ser9-GSK3β (inactive form of GSK3β),Ser9-GSK3β,no effect
same,decrease in number of AT8-positive neuronal cell bodies,"[4]; 0.002% in diet, THY-Tau22, P = .0010",47%
same,intensity of AT8 immunostaining within neuronal cell bodies and fibers,"[4]; 0.002% in diet, data not shown",marked decrease
same,decrease in number of AT8-positive neuronal cell bodies,"[4]; 0.02% in diet, THY-Tau22, P = .0250",32%
same,change in number of NFTs,"neurofibrillary tangles; 0.002% in diet, cortex, P = .0001",−48%
same,change in number of NFTs,"neurofibrillary tangles; 0.002% in diet, hippocampus, P < .0001",−25%
same,change in number of NFTs,"neurofibrillary tangles; 0.02% in diet, amygdala, P = .0065",−31%
same,change in number of NFTs,"neurofibrillary tangles; 0.02% in diet, cortex, P = .0019",−41%
same,change in number of NFTs,"neurofibrillary tangles; 0.02% in diet, hippocampus, P = .0006",−22%
same,change in expression of MIP-1α,"MIP-1α; 0.0002% in diet, THY-Tau22, P = .0087",−35%
same,change in expression of MIP-1α,"MIP-1α; 0.002% in diet, THY-Tau22, P = .0184",−36%
same,expression of GFAP,GFAP,no effect
same,expression of cystatin F,cystatin F,no effect
same,memory deficits in APPxPS1 transgenic mice,APPxPS1 transgenic mice,decreased memory deficits
same,scopolamine-induced memory deficits,rats,prevented the occurrence
same,memory deficits induced by infusion of Aβ(25–35),mice,decreased the memory deficits
same,affinity and selectivity for H3R,[5],higher affinity and selectivity than ABT-239
